Measurements as given in paper PMC6919324 (European journal of pharmaceutics and biopharmaceutics : …, 2019).

What was measured:
P-gp [1] = molecular target: T1, P-gp (Homo sapiens, UniProt P08183); assay: Caco-2 transwell basolateral to apical transport of P-gp substrates; format: in vitro ADME
P-gp [2] = molecular target: P-gp (Mus musculus, UniProt P21447); assay: Ex vivo mouse jejunum intestinal sac, mucosal to serosal R123 transport; format: in vitro ADME, BALB/c mice; settings: BALB/c, with microdevices, 3000 microdevices/cm^2
Summary of the method: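 Intestinal sacs from three BALB/c mice aged 18–20 weeks, with one end tied off, were incubated in media at 37°C. Over time the serosal-side solution was removed and replaced with fresh media. Fluorescence of the removed solution was read at excitation 495 nm and emission 560 nm.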

P-gp [3] = molecular target: T1, P-gp; assay: Biosimilar mucus transport study of R123 in Caco-2 transwells; format: in vitro ADME

T1 sequence (P08183 whole entry): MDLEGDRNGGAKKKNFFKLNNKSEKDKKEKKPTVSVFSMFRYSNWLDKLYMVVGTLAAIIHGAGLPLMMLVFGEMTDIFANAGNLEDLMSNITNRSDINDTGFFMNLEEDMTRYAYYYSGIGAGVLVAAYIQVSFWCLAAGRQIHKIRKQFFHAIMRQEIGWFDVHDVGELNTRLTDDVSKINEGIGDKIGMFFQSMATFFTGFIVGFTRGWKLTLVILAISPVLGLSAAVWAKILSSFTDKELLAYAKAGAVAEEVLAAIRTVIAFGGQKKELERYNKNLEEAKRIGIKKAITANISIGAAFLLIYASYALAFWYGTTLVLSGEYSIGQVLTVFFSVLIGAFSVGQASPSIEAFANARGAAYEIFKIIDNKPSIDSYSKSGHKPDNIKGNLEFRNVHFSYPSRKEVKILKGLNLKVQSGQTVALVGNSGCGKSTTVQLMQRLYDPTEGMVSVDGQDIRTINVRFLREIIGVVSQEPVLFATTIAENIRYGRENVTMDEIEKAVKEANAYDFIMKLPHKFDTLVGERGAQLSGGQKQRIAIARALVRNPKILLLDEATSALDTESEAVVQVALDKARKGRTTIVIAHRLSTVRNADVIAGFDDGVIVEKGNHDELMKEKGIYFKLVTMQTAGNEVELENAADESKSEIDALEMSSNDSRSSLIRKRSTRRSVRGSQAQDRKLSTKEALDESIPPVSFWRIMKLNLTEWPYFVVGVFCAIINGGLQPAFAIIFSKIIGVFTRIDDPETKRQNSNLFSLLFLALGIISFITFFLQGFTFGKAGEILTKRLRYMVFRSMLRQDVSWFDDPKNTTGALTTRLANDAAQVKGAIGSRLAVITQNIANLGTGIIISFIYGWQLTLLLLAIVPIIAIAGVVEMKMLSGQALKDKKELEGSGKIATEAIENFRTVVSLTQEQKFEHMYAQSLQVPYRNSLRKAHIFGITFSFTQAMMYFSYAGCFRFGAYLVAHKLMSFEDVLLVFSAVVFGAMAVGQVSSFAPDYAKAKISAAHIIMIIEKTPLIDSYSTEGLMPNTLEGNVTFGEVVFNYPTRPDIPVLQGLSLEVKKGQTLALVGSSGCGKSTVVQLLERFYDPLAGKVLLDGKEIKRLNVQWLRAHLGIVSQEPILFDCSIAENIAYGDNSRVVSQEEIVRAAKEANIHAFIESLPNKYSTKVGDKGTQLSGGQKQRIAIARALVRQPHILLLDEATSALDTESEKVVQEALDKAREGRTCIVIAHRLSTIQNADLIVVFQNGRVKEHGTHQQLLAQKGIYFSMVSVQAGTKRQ
P-gp (Mus musculus, UniProt P21447), sequence (P21447 whole entry): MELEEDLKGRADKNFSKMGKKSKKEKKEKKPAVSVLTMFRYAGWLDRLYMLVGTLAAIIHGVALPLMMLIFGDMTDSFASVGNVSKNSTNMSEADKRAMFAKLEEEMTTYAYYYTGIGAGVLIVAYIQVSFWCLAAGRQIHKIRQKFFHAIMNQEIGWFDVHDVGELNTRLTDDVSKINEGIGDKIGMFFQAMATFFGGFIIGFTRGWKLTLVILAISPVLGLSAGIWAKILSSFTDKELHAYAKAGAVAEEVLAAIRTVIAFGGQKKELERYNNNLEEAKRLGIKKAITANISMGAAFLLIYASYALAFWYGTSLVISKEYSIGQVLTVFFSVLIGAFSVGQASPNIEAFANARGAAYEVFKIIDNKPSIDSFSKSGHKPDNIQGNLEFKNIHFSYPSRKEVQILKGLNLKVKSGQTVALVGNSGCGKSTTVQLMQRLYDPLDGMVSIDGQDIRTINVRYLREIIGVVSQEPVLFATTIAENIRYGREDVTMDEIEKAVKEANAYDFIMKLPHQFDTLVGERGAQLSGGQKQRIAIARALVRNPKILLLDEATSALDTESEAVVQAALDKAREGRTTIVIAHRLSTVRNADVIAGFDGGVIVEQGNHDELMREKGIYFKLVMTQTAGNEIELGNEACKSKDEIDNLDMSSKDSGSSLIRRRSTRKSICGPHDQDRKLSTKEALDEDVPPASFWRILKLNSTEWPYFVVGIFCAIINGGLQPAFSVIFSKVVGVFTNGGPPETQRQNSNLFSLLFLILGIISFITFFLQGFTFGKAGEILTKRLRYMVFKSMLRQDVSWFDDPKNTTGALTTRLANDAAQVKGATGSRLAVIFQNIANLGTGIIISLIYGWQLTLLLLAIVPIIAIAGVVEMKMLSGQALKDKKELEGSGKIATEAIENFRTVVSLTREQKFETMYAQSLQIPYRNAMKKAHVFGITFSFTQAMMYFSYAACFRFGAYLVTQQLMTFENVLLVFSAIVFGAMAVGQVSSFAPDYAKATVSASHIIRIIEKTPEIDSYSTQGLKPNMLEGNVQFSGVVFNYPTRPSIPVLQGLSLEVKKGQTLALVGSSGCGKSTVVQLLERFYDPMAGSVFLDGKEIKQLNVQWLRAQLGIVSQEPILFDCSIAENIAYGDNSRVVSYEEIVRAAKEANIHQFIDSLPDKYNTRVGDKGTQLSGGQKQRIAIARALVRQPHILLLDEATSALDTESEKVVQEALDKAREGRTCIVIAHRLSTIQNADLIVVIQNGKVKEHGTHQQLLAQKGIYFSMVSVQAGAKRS

Row | Structure (SMILES) | Papp B→A (P-gp [1]) [×10⁻⁶ cm/s] | Papp at 5 µM (P-gp [2]) [×10⁻⁶ cm/s] | Papp B→A at 5 µM (P-gp [3]) [×10⁻⁶ cm/s]
1 | COc1cccc2c1C(=O)c1c(O)c3c(c(O)c1C2=O)C[C@@](O)(C(=O)CO)C[C@@H]3O[C@H]1C[C@H](N)[C@H](O)[C@H](C)O1 [Doxorubicin, doxorubicin] | 1.9 ± 0.35 |  | 
2 | COC(=O)c1ccccc1-c1c2ccc(=N)cc-2oc2cc(N)ccc12 [R123, rhodamine 123] | 8.03 ± 3.5 | 0.35 | 9.25 ± 3.8
